{"source": "paper PMC5776435", "about": "(Iranian Journal of Basic Medical Sciences, 2018)", "key": {"[1]": {"test_system": "HepG2 cells", "assay": "MTT assay, cytotoxicity on HepG2 cells", "format": "cell-based, human", "how_it_was_run": "(§1)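 Cells were grown in RPMI 1640 with 10% FBS and penicillin/streptomycin at 37 °C, 5% CO2, and seeded for 24 hr. They were exposed 6 hr to peptide (1.25–100 µg/ml for IC50; 10 µg/ml for viability). MTT (5 mg/ml stock in PBS) was then added for 4 hr at 37 °C, formazan dissolved in DMSO for 30 min, and A570 read. 5-Fluorouracil served as positive control and DMSO as blank. Triplicates were run; IC50 is the mean ± SD of three experiments.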"}, "[2]": {"test_system": "HT-29 cells", "assay": "MTT assay, cytotoxicity on HT-29 cells", "format": "cell-based, human", "how_it_was_run": "as §1"}, "[3]": {"conditions": "MTT assay, 10 µg/ml of each peptide, 6 hr, control = 100"}}, "data": [{"smiles": "O=c1[nH]cc(F)c(=O)[nH]1", "note": "[5-Fluorouracil]", "values": [{"measurement": "IC50", "setting": "[1]; Homo sapiens, HepG2, 6 h, read-out: IC50 cell line HepG2", "value": 3.16, "unit": "µg/mL"}, {"measurement": "Viability percentage (HepG2), MTT assay", "setting": "[1]; [3]", "value": 3.22, "unit": "%"}, {"measurement": "IC50", "setting": "[2]; Homo sapiens, HT-29, 6 h, read-out: IC50 cell line HT-29", "value": 6.08, "unit": "µg/mL"}, {"measurement": "Viability percentage (HT-29), MTT assay", "setting": "[2]; [3]", "value": 9.28, "unit": "%"}]}]}
